Compounds with a hit are over-represented: about 2.4% of the library has one in this group of screens.
GSTO1 inh: GSTO1 inhibition, counter-screen for RBBP9 inhibitors; P78417; recombinant GSTO1, activity-based probe fluorescence polarization; inhibition, % at 5.96 µM; hit rate 1.1% among 300,000;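 active = inhibition above the campaign mean inhibition plus 3 SD, cut at about 35% in these data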;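 also: 0% = GSTO1-1 with DMSO and 100% = wells lacking GSTO1-1 enzyme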
TDP2 inh: TDP2 (human) inhibition, absorbance primary screen. AID 720702. inhibition, % at 12.8 µM. O95551. hit rate 0.34% among 370,000. recombinant TDP2, T5PNP hydrolysis, p-nitrophenol absorbance 415 nm;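 active = inhibition above the mean of all tested compounds plus 3 SD, set per campaign, cut at about 25% in these data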;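 also: 0% = DMSO with enzyme and 100% = buffer with substrate but no TDP2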
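Evaluation: % inhibition relative to enzyme-containing and enzyme-free wells. Material: recombinant human TDP2. Benchmarks: enzyme-free and DMSO wells. Timing: enzyme reaction with compound for 2 h at 37 °C. Compound dosing: 12.8 µM only. Measured by: p-Nitrophenol epi absorbance. Reagent: T5PNP substrate at 5 mM, a TopII-DNA adduct mimic. Replication: single well per compound.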
PAD4 FP inh: blocks human protein arginine deiminase 4 | Q9UM07 | inhibition, % at 6.36 µM | hit rate 0.41% among 330,000 | recombinant PAD4, RCA probe fluorescence polarization;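 active = percent inhibition above a cutoff equal to the mean of all tested compounds plus 3 SD, cut at about 15% in these data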;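 also: 0% = PAD4 with RCA probe and DMSO and 100% = probe without PAD4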
Apaf1 inhib: inhibitors of human Apaf-1 apoptosome; AID 489030; inhibition, % at 20 µM; hit rate 0.71% among 330,000; reconstituted apoptosome caspase-3 activity, DEVD-Rh110 fluorescence; active = inhibition of at least 40% at 20 µM;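 also: plate controls were DMSO wells for no effect and DEVD-CHO caspase inhibitor wells for full effect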
Target sequence (O14727 whole entry, looked up): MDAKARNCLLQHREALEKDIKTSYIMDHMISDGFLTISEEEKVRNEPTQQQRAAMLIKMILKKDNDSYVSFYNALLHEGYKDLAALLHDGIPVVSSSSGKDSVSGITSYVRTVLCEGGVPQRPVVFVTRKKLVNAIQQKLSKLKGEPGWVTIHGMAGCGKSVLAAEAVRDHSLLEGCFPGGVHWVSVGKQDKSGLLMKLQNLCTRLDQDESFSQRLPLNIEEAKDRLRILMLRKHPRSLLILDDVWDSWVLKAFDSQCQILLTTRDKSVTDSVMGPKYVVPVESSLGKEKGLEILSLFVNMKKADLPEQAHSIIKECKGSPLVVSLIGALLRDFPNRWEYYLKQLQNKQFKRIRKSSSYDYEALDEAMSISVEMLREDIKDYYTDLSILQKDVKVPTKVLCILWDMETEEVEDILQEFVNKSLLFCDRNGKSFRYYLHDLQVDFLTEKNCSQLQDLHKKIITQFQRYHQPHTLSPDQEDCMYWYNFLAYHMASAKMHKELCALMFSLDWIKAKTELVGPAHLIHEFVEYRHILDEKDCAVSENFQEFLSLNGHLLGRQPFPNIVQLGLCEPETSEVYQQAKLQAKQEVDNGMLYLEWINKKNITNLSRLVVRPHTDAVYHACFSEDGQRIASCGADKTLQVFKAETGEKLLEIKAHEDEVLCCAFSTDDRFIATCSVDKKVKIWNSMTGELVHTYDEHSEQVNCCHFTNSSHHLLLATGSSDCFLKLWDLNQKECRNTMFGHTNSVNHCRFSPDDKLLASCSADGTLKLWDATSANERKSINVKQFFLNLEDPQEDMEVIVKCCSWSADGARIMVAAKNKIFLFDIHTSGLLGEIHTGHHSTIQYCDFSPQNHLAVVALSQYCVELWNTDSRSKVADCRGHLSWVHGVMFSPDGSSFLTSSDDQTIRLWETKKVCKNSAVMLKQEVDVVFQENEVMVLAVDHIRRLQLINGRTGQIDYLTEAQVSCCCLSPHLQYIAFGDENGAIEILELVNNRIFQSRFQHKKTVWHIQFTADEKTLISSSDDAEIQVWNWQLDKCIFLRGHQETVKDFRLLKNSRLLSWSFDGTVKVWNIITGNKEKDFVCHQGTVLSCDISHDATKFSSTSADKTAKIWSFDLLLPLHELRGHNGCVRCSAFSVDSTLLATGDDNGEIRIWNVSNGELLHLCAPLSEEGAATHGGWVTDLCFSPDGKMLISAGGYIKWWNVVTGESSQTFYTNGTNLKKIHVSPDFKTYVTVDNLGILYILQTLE
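System: Apoptosome proteins | Medium: Hepes pH 7.5 with detergent and BSA | Also added: Cytochrome c trigger plus (Z-DEVD)2-Rh110 caspase-3 substrate | Incubation: 30 min compound preincubation, 50 min activation, room temperature | Detection: Rhodamine 110 fluorescence at Ex 480/Em 540 nm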
TCR-CD3 inh: blocks the human TCR-CD3 interaction; inhibition, % at 9.4 µM; TAMRA-labeled TCR probe fluorescence, biochemical; hit rate 0.37% among 360,000; in the data active = inhibition above about 19%;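 also: recombinant mutant TCR 2C K166C tagged with TAMRA read by polarization; 0% = receptor in buffer alone and 100% = receptor with positive control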
SIAE primary: human SIAE inhibition, primary screen; Q9HAT2; SIAE FP-Rh probe binding, fluorescence polarization; inhibition, % at 9.66 µM; hit rate 0.69% among 370,000; AID 1053197;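 active = inhibition above a cutoff: mean of compounds within the control limits plus 3 SD of those, cut at about 17% in these data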;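 also: 0% = plate median of compound wells and 100% = probe without SIAE protein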
Apaf-1 inh conf: confirmation of Apaf-1 inhibitors; shares compounds with Apaf1 inhib; reconstituted apoptosome, caspase-3 DEVD-Rh110 fluorescence; inhibition, % at 20 µM; hit rate 25% among 1,800; AID 504614;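 active = mean inhibition of at least 40% at 20 µM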;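 also: plate controls were DMSO wells for no effect and DEVD-CHO caspase inhibitor control wells for full effect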
Rh110 interf inh: interferes with Rh110 fluorescence, flagging false Apaf-1 inhibitors | Rh110 fluorescence interference, quenched caspase reaction | AID 504615 | activation (fluorescence interference), % at 20 µM | shares compounds with Apaf1 inhib | 1,800 tested, under 10 active;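 active = signal rise of 40% or more at 20 µM, treated as a fluorescence artifact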
Fluor interf inh: counter-screen for Apaf-1 inhibitors: fluorescence interference, dose response. fluorescence interference counterscreen, Apaf-1 assay format. shares compounds with Apaf1 inhib. AID 588538. IC50, µM. 460 tested, under 10 active; call rule not given here
* = called active by the depositor.

`O=C1Cc2ccccc2C(=O)N1CCc1ccccc1` gave GSTO1 inh 25, TDP2 inh -4, PAD4 FP inh -21, Apaf1 inhib 79*, TCR-CD3 inh 6, SIAE primary -5, Apaf-1 inh conf 95*, Rh110 interf inh 5 and Fluor interf inh >100.
For C=CCn1c(SCC(=O)Nc2sccc2C(N)=O)nc2sc(CC)cc2c1=O the results were GSTO1 inh 8, TDP2 inh -7, PAD4 FP inh -5, Apaf1 inhib 42*, TCR-CD3 inh -3, SIAE primary 4, Apaf-1 inh conf 36 and Rh110 interf inh 7.
For COc1cc2c(cc1OC)CN(Cc1cc(=O)n3c(-c4ccccc4)csc3n1)CC2 the results were GSTO1 inh 9, TDP2 inh 4, PAD4 FP inh -14, Apaf1 inhib 42*, TCR-CD3 inh 1, SIAE primary 0, Apaf-1 inh conf 11 and Rh110 interf inh 8.
`CCOC(=O)C1CCN(c2cc3c(cc2NC(=O)c2ccccc2OCC)n(C)c(=O)n3C)CC1` gave GSTO1 inh -4, TDP2 inh 4, PAD4 FP inh 5, Apaf1 inhib 40*, TCR-CD3 inh 2, SIAE primary 8, Apaf-1 inh conf 22 and Rh110 interf inh 9.
`CC1(c2ccc(Cl)cc2)NC(=S)N2C1NC(=S)N2c1ccccc1` (stereo not given) gave GSTO1 inh 9, TDP2 inh 6, PAD4 FP inh 0, Apaf1 inhib -17, TCR-CD3 inh -2 and SIAE primary 3.
For CC(C)(C)c1ccc(C(=O)NC(=S)NNC(=O)c2cccs2)cc1 the results were GSTO1 inh -18, TDP2 inh -1, PAD4 FP inh 3, TCR-CD3 inh -2 and SIAE primary 5.
For O=[N+]([O-])c1ccccc1-c1ccc(/C=N/n2cnnc2)o1 the results were GSTO1 inh 12, TDP2 inh 12, PAD4 FP inh -4, Apaf1 inhib -2, TCR-CD3 inh 5 and SIAE primary -1.
For CN(C)CCCNC(=O)C[C@H]1C[C@H](C(=O)N2CCCCC2)[C@@]2(CCc3ccccc3)c3[nH]c4ccc(Cl)cc4c3CCN2C1=O the results were TDP2 inh 7, PAD4 FP inh 0, Apaf1 inhib 74*, TCR-CD3 inh 0, SIAE primary 1, Apaf-1 inh conf 29 and Rh110 interf inh 21.
Screening CSC1CCCCC1(O)CSc1nc2ccccc2o1 (stereo not given) returned GSTO1 inh 5, TDP2 inh -2, PAD4 FP inh -1, Apaf1 inhib 2, TCR-CD3 inh -4 and SIAE primary 5.
O=C(Nc1ccc(-c2cccc(F)c2)cc1)C1CCCN(Cc2ccccn2)C1 (stereo not given) was read as GSTO1 inh -5, TDP2 inh 2, PAD4 FP inh 2, Apaf1 inhib 40*, TCR-CD3 inh 2, SIAE primary 1, Apaf-1 inh conf 15 and Rh110 interf inh 0.
Screening C=CCC[C@@H](Cc1ccc(F)cc1)C(=O)OC[C@H]1CCCN1C(=O)[C@@H](CC=C)CC(=O)N[C@H](CO)Cc1ccccc1 returned TDP2 inh -8, PAD4 FP inh -3, Apaf1 inhib 40*, TCR-CD3 inh 7, SIAE primary 2, Apaf-1 inh conf 34 and Rh110 interf inh 6.
For O=C(O)c1cccc(NC(=O)c2ccc3c(c2)C(=O)N(c2ccccc2)C3=O)c1 the results were GSTO1 inh -3, TDP2 inh -3, PAD4 FP inh 3, Apaf1 inhib 8, TCR-CD3 inh -1 and SIAE primary -2.
`CC(=O)NC1=C(NC2CCS(=O)(=O)C2)C(=O)c2ccccc2C1=O` (stereo not given) gave GSTO1 inh 31, TDP2 inh 19, PAD4 FP inh -13, Apaf1 inhib 41*, TCR-CD3 inh 2, SIAE primary 1, Apaf-1 inh conf 21 and Rh110 interf inh -6.
CCCCCCCCCCCCCCCC[N+](C)(C)CCN(Cc1ccc(OC)cc1)c1ncccn1 was read as GSTO1 inh 4, PAD4 FP inh 8, Apaf1 inhib 98*, Apaf-1 inh conf 92*, Rh110 interf inh 30 and Fluor interf inh >100.
Screening O=C1c2ccccc2-c2c1cccc2C(=O)N1CCN(C(=O)c2ccco2)CC1 returned GSTO1 inh -5, TDP2 inh 5, PAD4 FP inh 10, Apaf1 inhib 12, TCR-CD3 inh 0 and SIAE primary 7.
For CCOC(=O)C1CCN(C(=O)c2ccc(Cl)c(NC3=NC4CS(=O)(=O)CC4S3)c2)CC1 (stereo not given) the results were GSTO1 inh -1, TDP2 inh 3, PAD4 FP inh 7, Apaf1 inhib 8, TCR-CD3 inh 2 and SIAE primary 2.
`COc1ccc(NC(=O)c2cc(-c3ccncc3)nc3ccc(Br)cc23)cc1OC` gave GSTO1 inh 7, TDP2 inh -1, PAD4 FP inh -9, Apaf1 inhib 45*, TCR-CD3 inh -12, SIAE primary -19, Apaf-1 inh conf 12 and Rh110 interf inh 8.
`C[C@@H](CN1CCC[C@H]1CN1C(N)=NC[C@@H]1Cc1ccccc1)N1C[C@@H](Cc2ccccc2)N(CCc2ccc(Cl)c(Cl)c2)C1=N` gave PAD4 FP inh 4, Apaf1 inhib 74*, Apaf-1 inh conf 29 and Rh110 interf inh 5.
Screening Cc1cccc(N(Cc2ccccc2)C(=O)CCl)c1 returned TDP2 inh -4, TCR-CD3 inh -7 and SIAE primary -5.
Oc1ccc(-c2csc(Nc3ncccn3)n2)c(O)c1 was read as GSTO1 inh 21, TDP2 inh -3, PAD4 FP inh -4, Apaf1 inhib 1, TCR-CD3 inh -6 and SIAE primary -5.
For Cc1[nH]n(-c2ccccc2)c(=O)c1N=Nc1nccs1 the results were GSTO1 inh 15, TDP2 inh -6, PAD4 FP inh -1, Apaf1 inhib 73*, TCR-CD3 inh -8, SIAE primary 15, Apaf-1 inh conf 35 and Rh110 interf inh 19.
For O=C(COC(=O)c1ccc(Br)o1)Nc1ncc([N+](=O)[O-])s1 the results were TDP2 inh -2, PAD4 FP inh -9, Apaf1 inhib -8, TCR-CD3 inh -5 and SIAE primary -8.
Screening COc1ccccc1-n1c(N)c(C(=O)NCC2CCCO2)c2nc3ccccc3nc21 (stereo not given) returned GSTO1 inh 15, TDP2 inh 4, PAD4 FP inh -12, Apaf1 inhib 69*, TCR-CD3 inh 3, SIAE primary 3, Apaf-1 inh conf 15 and Rh110 interf inh 7.
Screening CN1Cc2c(N3CCOCC3)nc3sc(C(=O)c4ccc(Br)cc4)c(N)c3c2CC1(C)C returned GSTO1 inh -5, TDP2 inh -28, PAD4 FP inh -2, Apaf1 inhib 56*, TCR-CD3 inh -4, SIAE primary 8, Apaf-1 inh conf 62*, Rh110 interf inh 5 and Fluor interf inh >100.
